Reference: ChEMBL document CHEMBL5705899 (Biochem J, 2014)
Calls of active or inactive are those of the source. The rule behind the calls is not given here.

Experiments:
[1] = target: Casein kinase I isoform gamma-2 (Homo sapiens) (UniProt P78368); assay: Inhibition of recombinant human N-terminal GST-tagged CK1g2 (1 to 415 residues) expressed in Escherichia coli assessed as remaining activity at 1 uM using RRKDLHDDEEDEAMSITA as substrate incubated for 30 mins in presence of [gamma-33P]ATP by filter binding method relative to control
[2] = target: Calcium/calmodulin-dependent protein kinase type 1 (Homo sapiens) (UniProt Q14012); assay: Inhibition of recombinant human N-terminal GST-tagged CAMK1alpha (2 to 369 residues) expressed in Escherichia coli assessed as remaining activity at 1 uM using YLRRRLSDSNF as substrate incubated for 30 mins in presence of [gamma-33P]ATP by filter binding method relative to control
[3] = target: Serine/threonine-protein kinase D1 (Homo sapiens) (UniProt Q15139); assay: Inhibition of recombinant human N-terminal His6-tagged PKD1 (2 to 912 residues) expressed in baculovirus infected Sf21 cells assessed as remaining activity at 1 uM using KKLNRTLSVA as substrate incubated for 30 mins in presence of [gamma-33P]ATP by filter binding method relative to control
[4] = target: Serine/threonine-protein kinase PAK 2 (Homo sapiens) (UniProt Q13177); assay: Inhibition of PAK2 (unknown origin) assessed as remaining activity at 1 uM relative to control
In short: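 Dundee panel of 140 protein kinases, tested at a single 1 μM concentration. Each assay was run in triplicate. Remaining activity is expressed relative to a control reaction without inhibitor, as mean ± S.D. Conditions for each kinase were those of the screening centre.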

[5] = target: Ephrin type-A receptor 1 (Homo sapiens) (UniProt P21709); assay: Inhibition of human EPHA1 at 1 uM using polyEY as substrate in presence of 33P-ATP by ProQinase assay
[6] = target: Ephrin type-B receptor 1 (Homo sapiens) (UniProt P54762); assay: Inhibition of human EPHB1 at 1 uM using polyEY as substrate in presence of 33P-ATP by ProQinase assay
[7] = target: ALK tyrosine kinase receptor (Homo sapiens) (UniProt Q9UM73); assay: Inhibition of human GST/His-tagged ALK at 1 uM using polyEY as substrate in presence of 33P-ATP by ProQinase assay
[8] = target: Muscle, skeletal receptor tyrosine-protein kinase (Homo sapiens) (UniProt O15146); assay: Inhibition of human MUSK at 1 uM using poly(Ala,Glu,Lys,Tyr) as substrate in presence of 33P-ATP by ProQinase assay
[9] = target: Calcium/calmodulin-dependent protein kinase kinase 2 (Homo sapiens) (UniProt Q96RR4); assay: Inhibition of human CAMKK2 at 1 uM using RBER-GSK3 as substrate in presence of 33P-ATP by ProQinase assay
[10] = target: Serine/threonine-protein kinase VRK1 (Homo sapiens) (UniProt Q99986); assay: Inhibition of human VRK1 at 1 uM using RBER-CHKtide as substrate in presence of 33P-ATP by ProQinase assay
[11] = target: Calcium/calmodulin-dependent protein kinase type II subunit delta (Homo sapiens) (UniProt Q13557); assay: Inhibition of human CAMK2D at 1 uM using RBER-CHKtide as substrate in presence of 33P-ATP by ProQinase assay
[12] = target: Mitogen-activated protein kinase kinase kinase 14 (Homo sapiens) (UniProt Q99558); assay: Inhibition of human NIK at 1 uM using RBER-CHKtide as substrate in presence of 33P-ATP by ProQinase assay
[13] = target: Ribosomal protein S6 kinase alpha-5 (Homo sapiens) (UniProt O75582); assay: Inhibition of human RPS6KA5 at 1 uM using RBER-CHKtide as substrate in presence of 33P-ATP by ProQinase assay
[14] = target: Dual specificity tyrosine-phosphorylation-regulated kinase 2 (Homo sapiens) (UniProt Q92630); assay: Inhibition of human DYRK2 at 1 uM using RBER-IRStide as substrate in presence of 33P-ATP by ProQinase assay
[15] = target: cAMP-dependent protein kinase catalytic subunit alpha (Homo sapiens) (UniProt P17612); assay: Inhibition of human PKACalpha at 1 uM using bio-4xCHKT as substrate in presence of 33P-ATP by ProQinase assay
[16] = target: Activin receptor type-2A (Homo sapiens) (UniProt P27037); assay: Inhibition of human ACVR2A at 1 uM using casein as substrate in presence of 33P-ATP by ProQinase assay
[17] = target: Serine/threonine-protein kinase tousled-like 2 (Homo sapiens) (UniProt Q86UE8); assay: Inhibition of human TLK2 at 1 uM using RB-S6P as substrate in presence of 33P-ATP by ProQinase assay
[18] = target: Serine/threonine-protein kinase 33 (Homo sapiens) (UniProt Q9BYT3); assay: Inhibition of human STK33 at 1 uM using RBER-CHKtide as substrate in presence of 33P-ATP by ProQinase assay
[19] = target: G protein-coupled receptor kinase 6 (Homo sapiens) (UniProt P43250); assay: Inhibition of human GRK6 at 1 uM using casein as substrate in presence of 33P-ATP by ProQinase assay
[20] = target: Dual specificity protein kinase CLK3 (Homo sapiens) (UniProt P49761); assay: Inhibition of human CLK3 at 1 uM using RB-S6P as substrate in presence of 33P-ATP by ProQinase assay
[21] = target: Mitogen-activated protein kinase kinase kinase 9 (Homo sapiens) (UniProt P80192); assay: Inhibition of human MAP3K9 at 1 uM using RBER-GSK3 as substrate in presence of 33P-ATP by ProQinase assay
[22] = target: Casein kinase I isoform gamma-1 (Homo sapiens) (UniProt Q9HCP0); assay: Inhibition of human CK1gamma1 at 1 uM using casein as substrate in presence of 33P-ATP by ProQinase assay
[23] = target: Serine/threonine-protein kinase PAK 5 (Homo sapiens) (UniProt Q9P286); assay: Inhibition of human PAK7 at 1 uM using bio-4xCHKT as substrate in presence of 33P-ATP by ProQinase assay
[24] = target: MAP kinase-activated protein kinase 2 (Homo sapiens) (UniProt P49137); assay: Inhibition of human MAPKAPK2 at 1 uM using RBER-CHKtide as substrate in presence of 33P-ATP by ProQinase assay
[25] = target: Phosphatidylinositol 5-phosphate 4-kinase type-2 alpha (Homo sapiens) (UniProt P48426); assay: Inhibition of recombinant human N-terminal His6-tagged PIP5K2alpha (1 to 406 residues) expressed in Escherichia coli at 1 uM using diC8 PI(5)P as substrate incubated for 40 mins by ADP-Glo assay
[26] = target: Phosphatidylinositol 4-phosphate 5-kinase type-1 alpha (Homo sapiens, UniProt Q99755); assay: Inhibition of human PIP5K1A using PI/PS as substrate by ADP-Glo assay

Sequence of Mitogen-activated protein kinase kinase kinase 9 (Homo sapiens) (P80192 whole entry, looked up, canonical isoform): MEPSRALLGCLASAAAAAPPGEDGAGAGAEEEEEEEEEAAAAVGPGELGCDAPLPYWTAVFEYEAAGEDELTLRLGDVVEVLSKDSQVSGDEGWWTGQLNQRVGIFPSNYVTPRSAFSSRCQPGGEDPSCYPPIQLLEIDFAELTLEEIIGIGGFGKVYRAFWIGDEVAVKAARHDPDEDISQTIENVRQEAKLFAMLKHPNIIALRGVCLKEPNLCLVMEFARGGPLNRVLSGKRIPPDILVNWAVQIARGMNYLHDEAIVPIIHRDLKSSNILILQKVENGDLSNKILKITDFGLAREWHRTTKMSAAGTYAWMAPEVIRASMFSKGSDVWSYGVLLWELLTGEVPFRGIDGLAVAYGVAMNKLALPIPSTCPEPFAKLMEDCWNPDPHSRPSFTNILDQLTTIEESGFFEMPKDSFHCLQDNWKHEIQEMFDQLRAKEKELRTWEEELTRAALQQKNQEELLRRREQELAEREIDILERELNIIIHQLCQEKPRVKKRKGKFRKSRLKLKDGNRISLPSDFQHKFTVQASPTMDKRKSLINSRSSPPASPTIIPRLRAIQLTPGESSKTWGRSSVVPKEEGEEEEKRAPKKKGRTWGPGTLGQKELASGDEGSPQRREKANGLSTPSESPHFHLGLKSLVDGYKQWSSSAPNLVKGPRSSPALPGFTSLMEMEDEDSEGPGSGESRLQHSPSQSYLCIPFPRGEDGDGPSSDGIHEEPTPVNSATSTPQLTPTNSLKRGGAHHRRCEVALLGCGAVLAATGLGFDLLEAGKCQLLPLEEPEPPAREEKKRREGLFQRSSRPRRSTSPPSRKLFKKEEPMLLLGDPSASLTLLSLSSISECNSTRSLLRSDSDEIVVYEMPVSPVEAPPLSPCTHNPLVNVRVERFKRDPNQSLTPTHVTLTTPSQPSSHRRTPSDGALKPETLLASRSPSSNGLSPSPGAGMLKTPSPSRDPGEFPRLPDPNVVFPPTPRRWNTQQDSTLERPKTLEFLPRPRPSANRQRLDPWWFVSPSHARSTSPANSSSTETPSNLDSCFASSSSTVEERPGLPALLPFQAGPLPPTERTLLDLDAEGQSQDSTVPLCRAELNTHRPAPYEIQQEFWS
Sequence of MAP kinase-activated protein kinase 2 (Homo sapiens) (P49137 whole entry, looked up, the tested form may be a part): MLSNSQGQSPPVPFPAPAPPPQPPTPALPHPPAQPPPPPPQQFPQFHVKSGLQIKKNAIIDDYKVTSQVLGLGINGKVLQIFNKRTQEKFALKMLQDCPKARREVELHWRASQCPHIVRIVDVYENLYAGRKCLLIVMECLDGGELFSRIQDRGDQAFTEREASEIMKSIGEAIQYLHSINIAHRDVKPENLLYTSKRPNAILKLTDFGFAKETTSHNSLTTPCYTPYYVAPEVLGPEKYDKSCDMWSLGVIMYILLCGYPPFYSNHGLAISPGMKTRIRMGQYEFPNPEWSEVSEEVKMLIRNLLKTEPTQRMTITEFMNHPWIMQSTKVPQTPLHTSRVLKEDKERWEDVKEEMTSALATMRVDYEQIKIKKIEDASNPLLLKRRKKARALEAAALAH
Sequence of Ephrin type-B receptor 1 (Homo sapiens) (P54762 whole entry): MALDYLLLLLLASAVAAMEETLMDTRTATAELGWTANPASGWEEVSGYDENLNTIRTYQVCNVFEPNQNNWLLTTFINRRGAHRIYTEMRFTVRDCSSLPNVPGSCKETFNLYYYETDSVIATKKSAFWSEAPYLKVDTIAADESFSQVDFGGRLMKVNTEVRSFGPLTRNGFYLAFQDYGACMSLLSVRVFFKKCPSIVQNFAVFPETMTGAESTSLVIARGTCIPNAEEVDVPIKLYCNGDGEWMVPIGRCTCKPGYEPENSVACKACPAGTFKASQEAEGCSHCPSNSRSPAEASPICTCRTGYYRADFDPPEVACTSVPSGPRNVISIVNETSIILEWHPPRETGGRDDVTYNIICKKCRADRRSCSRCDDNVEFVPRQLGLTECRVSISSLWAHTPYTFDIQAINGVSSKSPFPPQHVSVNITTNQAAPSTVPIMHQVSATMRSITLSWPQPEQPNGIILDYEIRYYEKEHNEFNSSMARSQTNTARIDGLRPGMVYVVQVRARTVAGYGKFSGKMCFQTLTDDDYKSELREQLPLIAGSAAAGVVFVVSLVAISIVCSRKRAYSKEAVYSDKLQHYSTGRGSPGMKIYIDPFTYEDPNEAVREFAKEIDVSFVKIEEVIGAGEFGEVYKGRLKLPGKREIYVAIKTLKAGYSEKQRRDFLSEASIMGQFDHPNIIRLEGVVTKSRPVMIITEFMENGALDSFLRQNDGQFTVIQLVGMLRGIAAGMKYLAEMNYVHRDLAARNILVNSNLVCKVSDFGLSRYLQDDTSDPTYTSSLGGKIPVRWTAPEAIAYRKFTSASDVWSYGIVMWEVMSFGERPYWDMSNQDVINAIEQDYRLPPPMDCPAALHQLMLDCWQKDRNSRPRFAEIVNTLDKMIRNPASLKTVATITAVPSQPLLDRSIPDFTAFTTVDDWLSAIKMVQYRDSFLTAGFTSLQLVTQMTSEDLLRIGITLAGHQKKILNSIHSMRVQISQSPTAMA
Sequence of Calcium/calmodulin-dependent protein kinase kinase 2 (Homo sapiens) (Q96RR4 2-588 limits assumed): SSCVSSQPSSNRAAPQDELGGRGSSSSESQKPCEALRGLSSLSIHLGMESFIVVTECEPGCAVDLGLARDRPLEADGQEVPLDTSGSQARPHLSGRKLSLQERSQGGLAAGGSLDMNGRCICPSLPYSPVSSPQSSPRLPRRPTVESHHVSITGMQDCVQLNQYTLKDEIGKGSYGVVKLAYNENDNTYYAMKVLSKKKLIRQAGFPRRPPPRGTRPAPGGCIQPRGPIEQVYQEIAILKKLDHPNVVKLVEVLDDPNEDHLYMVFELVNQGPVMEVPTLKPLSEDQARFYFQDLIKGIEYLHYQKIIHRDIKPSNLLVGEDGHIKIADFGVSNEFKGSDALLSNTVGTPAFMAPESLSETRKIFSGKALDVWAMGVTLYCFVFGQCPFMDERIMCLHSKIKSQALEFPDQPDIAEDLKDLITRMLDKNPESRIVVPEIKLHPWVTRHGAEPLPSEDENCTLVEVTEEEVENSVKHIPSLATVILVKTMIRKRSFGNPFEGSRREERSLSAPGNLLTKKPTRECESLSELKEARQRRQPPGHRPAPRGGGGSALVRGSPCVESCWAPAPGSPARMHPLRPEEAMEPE
Sequence of Serine/threonine-protein kinase tousled-like 2 (Homo sapiens) (Q86UE8 whole entry, looked up): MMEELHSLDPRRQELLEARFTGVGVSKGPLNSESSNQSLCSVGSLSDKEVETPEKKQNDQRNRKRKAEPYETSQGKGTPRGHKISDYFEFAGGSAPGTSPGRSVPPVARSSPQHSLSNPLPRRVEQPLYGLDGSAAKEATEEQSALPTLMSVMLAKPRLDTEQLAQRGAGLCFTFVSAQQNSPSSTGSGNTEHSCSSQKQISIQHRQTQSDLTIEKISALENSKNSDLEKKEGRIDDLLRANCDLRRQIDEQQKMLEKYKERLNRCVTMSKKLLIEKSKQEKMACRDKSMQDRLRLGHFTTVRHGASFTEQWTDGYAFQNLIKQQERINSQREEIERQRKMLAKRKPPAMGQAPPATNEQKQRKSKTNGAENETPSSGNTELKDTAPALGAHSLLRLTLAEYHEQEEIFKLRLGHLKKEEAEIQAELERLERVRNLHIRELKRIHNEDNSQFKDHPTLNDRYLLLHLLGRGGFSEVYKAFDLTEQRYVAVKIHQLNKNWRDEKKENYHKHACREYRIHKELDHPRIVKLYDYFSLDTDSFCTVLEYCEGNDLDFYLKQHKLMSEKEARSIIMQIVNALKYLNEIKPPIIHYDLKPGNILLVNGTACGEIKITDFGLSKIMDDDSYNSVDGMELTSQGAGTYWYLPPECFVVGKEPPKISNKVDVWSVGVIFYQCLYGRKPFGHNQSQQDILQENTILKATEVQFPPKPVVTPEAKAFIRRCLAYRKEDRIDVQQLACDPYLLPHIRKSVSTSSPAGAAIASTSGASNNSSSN
Sequence of Serine/threonine-protein kinase D1 (Homo sapiens) (Q15139 whole entry, the tested form may be a part): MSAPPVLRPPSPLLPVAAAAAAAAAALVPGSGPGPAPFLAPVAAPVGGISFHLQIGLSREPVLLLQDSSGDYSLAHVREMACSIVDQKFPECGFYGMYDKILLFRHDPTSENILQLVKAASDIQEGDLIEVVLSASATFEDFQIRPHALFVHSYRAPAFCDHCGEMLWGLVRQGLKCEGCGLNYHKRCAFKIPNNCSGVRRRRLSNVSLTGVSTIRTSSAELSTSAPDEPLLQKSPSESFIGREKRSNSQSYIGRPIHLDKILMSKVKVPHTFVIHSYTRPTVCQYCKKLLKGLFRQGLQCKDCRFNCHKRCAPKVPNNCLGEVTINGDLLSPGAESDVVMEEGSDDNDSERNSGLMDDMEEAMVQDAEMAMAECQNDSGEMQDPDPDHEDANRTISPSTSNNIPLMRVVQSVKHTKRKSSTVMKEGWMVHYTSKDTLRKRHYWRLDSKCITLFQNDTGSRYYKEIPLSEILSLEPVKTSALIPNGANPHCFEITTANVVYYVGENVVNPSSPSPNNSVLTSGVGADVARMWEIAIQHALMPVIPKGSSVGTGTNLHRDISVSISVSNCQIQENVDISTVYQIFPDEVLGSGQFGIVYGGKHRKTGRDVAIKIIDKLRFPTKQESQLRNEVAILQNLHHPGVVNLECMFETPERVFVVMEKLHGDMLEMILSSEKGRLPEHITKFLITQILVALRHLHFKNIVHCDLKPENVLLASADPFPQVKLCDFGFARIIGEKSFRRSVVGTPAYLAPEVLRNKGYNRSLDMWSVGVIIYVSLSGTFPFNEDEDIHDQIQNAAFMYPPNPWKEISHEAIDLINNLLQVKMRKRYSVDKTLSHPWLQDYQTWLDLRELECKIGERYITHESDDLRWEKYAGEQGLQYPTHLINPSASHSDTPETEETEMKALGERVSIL

CC(C)(O)CNc1ncc(-c2ccnc(Nc3ccnc(Cl)c3)n2)c(CC2CC2)n1 gave an Activity [1] of 122%, an Activity [2] of 116% and an Activity [3] of 115%. For the same compound, the Activity [4] was 111%, the inhibition [5] was “inactive” and the inhibition [6] was “inactive”. For the same compound, the inhibition [7] was “inactive”, the inhibition [8] was “inactive” and the inhibition [9] was “inactive”. The inhibition [10] was “inactive”, the inhibition [11] was “inactive” and the inhibition [12] was “inactive”. For the same compound, the inhibition [13] was “inactive”, the inhibition [14] was “inactive” and the inhibition [15] was “inactive”. For the same compound, the inhibition [16] was “inactive”, the inhibition [17] was “inactive” and the inhibition [18] was “inactive”. The inhibition [19] was “inactive”, the inhibition [20] was “inactive” and the inhibition [21] was “inactive”. The inhibition [22] was “inactive”, the inhibition [23] was “inactive” and the inhibition [24] was “inactive”. The inhibition [25] was “inactive” and the IC50 [26] was 4.93 µM.
